Published values of several laboratories.
Target: Serine/threonine-protein kinase mTOR (MTOR, Homo sapiens, UniProt P42345)

observed	action	technique	tested at	endpoint	value	SMILES
enzyme activity	inhibitor		1 µM	inhibition	0%	CO[C@@H]1[C@H](N(C)C(=O)c2ccccc2)C[C@H]2O[C@]1(C)n1c3ccccc3c3c4c(c5c6ccccc6n2c5c31)C(=O)NC4
binding		competition with immobilised ligand	0.5 µM	remaining binding	67%	CCCCC(=O)Nc1ccc(-c2ccc3ncn(CCC)c(=O)c3c2)cn1
binding			1 µM	remaining binding	100%	COc1ccc2[nH]c3c4[nH]c5ccc(OC)cc5c4c4c(c3c2c1)C(=O)NC4=O
enzyme activity	inhibitor		1 µM	inhibition	0%	C=CC(=O)N1CCC([C@@H]2CCNc3c(C(N)=O)c(-c4ccc(Oc5ccccc5)cc4)nn32)CC1
cell-free assay			1 µM	remaining signal	7%	COc1ccc2oc(-c3ccc4nc(N)oc4c3)c/c(=N\c3ccccc3NC(=O)CCN)c2c1
cell-free assay	inhibitor		0.1 µM	inhibition	9.2%	Cc1cc(O)c(-c2ccc([C@@H](C)CN(C)C)cc2)c2c1[nH]c(=O)c1sccc12
binding			1 µM	remaining binding	100%	CN1CCN(C(=O)c2ccc(NC(=O)Nc3ccc(N(C)c4ccnc(Nc5ccc(CS(C)(=O)=O)cc5)n4)cc3)cc2)CC1
binding			0.1 µM	remaining binding	72%	C1=C/COCc2cc(ccc2OCCN2CCCC2)Nc2nccc(n2)-c2cccc(c2)COC/1
